From ChEMBL document CHEMBL2146369, “Oxazolo[3,2-a]pyridine. A new structural scaffold for the reversal of multi-drug resistance in Leishmania” (Bioorg Med Chem Lett, 2012)
Calls of active or inactive are those of the source. The rule behind the calls is not given here.

Legend:
THP-1 = assay: Cytotoxicity against PMA-stimulated human THP1 cells after 72 hrs by MTT assay; format: cell-based; conditions: THP-1, 72 h
Summary of the method: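 THP-1 cells grown at 37 °C, 5% CO2 in RPMI-1640 with 10% iFBS, […], penicillin and streptomycin. Differentiated to macrophages with 20 ng/mL PMA for 48 h, then 24 h in fresh medium. MTT viability assay run as for parasites but incubated at 37 °C. IC50 determined.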

Leishmania tropica [1] = assay: Resistance ratio of IC50 for multidrug-resistant Leishmania tropica and IC50 for wild type Leishmania tropica LRC; format: functional
Summary of the method: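 DNM-selected MDR and parental wild-type L. tropica promastigotes treated with increasing drug concentrations for 72 h at 28 °C. Viability read by MTT at 540 nm. Ratio of MDR IC50 to parental IC50 calculated.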

Leishmania tropica [2] = assay: Antileishmanial activity against promastigotes of multidrug-resistant Leishmania tropica after 72 hrs by MTT assay; format: functional, organism-based
Summary of the method: (§1)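 Promastigotes of wild-type L. tropica LRC clone or DNM-selected MDR line (kept in 150 µM DNM or 30 µM MLF), grown at 28 °C in modified RPMI 1640 with 20% heat-inactivated FBS. Exposed to compounds without DNM for 72 h at 28 °C. Viability read by MTT absorbance at 540 nm, expressed relative to untreated parasites.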

Leishmania tropica [3] = assay: Antileishmanial activity against promastigotes of wild type Leishmania tropica LRC after 72 hrs by MTT assay; format: functional, organism-based; summary of the method: as §1
Leishmania tropica [4] = assay: Potentiation of daunomycin-induced antileishmanial activity against promastigotes of multidrug-resistant Leishmania tropica at 3 to 8 uM after 72 hrs by MTT assay; format: functional, organism-based
Leishmania tropica [5] = assay: Potentiation of daunomycin-induced antileishmanial activity against promastigotes of multidrug-resistant Leishmania tropica assessed as fold decrease in daunomycin IC50 at 6 uM after 72 hrs by MTT assay; format: functional
Summary of the method: (§2)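 MDR L. tropica promastigotes given increasing DNM or miltefosine concentrations, with or without 6 µM modulator, for 72 h at 28 °C. Viability measured by MTT absorbance at 540 nm. IC50 taken for each condition. Reversal index is drug IC50 without modulator divided by IC50 with it. Three independent experiments.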

Leishmania tropica [6] = assay: Potentiation of miltefosine-induced antileishmanial activity against promastigotes of multidrug-resistant Leishmania tropica assessed as fold decrease in miltefosine IC50 at 6 uM after 72 hrs by MTT assay; format: functional; summary of the method: as §2

Compound COC(=O)C1=C(C)N2CCO[C@@]2(C)[C@@H](CO)[C@@H]1c1cccc([N+](=O)[O-])c1 (racemic) has an IC50 (THP-1) of over 400 µM.

CCCCCCCCCCCCCCCCOP(=O)([O-])OCC[N+](C)(C)C [MILTEFOSINE] was tested, and the “Ratio IC50” value (Leishmania tropica [1]) was 22, the IC50 (THP-1) was 7 µM and the IC50 (Leishmania tropica [2]) was 240 µM. It also gave an IC50 (Leishmania tropica [3]) of 10.9 µM.

With COC(=O)C1=C(C)N2CCO[C@@]2(C)[C@@H](C(=O)OCc2ccccc2)[C@@H]1c1cccc(Cl)c1 (racemic) the IC50 (THP-1) was over 400 µM.

In the case of COC(=O)C1=C(C)N2CCO[C@@]2(C)[C@@H](C(=O)OC)[C@@H]1c1ccc[nH]1 (racemic), the IC50 (THP-1) is reported as over 400 µM, the Activity (Leishmania tropica [4]) is reported as “Active” and the “fold change (FC)” value (Leishmania tropica [5]) is reported as 1.3. The “fold change (FC)” value (Leishmania tropica [6]) was 1.9.

In the case of CC(=O)O[C@H]1C[C@](C)(O)[C@]23OC(C)(C)[C@H](C[C@H](OC(=O)c4ccco4)[C@]2(C)[C@H]1OC(C)=O)[C@H]3OC(=O)c1ccco1, the “fold change (FC)” value (Leishmania tropica [5]) is reported as 4.7 and the “fold change (FC)” value (Leishmania tropica [6]) is reported as 6.

With COC(=O)C1=C(C)N2C(=O)[C@H](C)O[C@@]2(C)[C@@H](C(=O)OC)[C@@H]1c1cccc(Cl)c1 (racemic) the IC50 (THP-1) was over 400 µM.

For COC(=O)C1=C(C)N2CCS[C@@]2(C)[C@@H](C(=O)OC)[C@@H]1c1cccc(Cl)c1 (racemic), the IC50 (THP-1) was over 400 µM, the Activity (Leishmania tropica [4]) was “Active” and the “fold change (FC)” value (Leishmania tropica [5]) was 2.2. For the same compound, the “fold change (FC)” value (Leishmania tropica [6]) was 3.5.

COc1cccc2c1C(=O)c1c(O)c3c(c(O)c1C2=O)C[C@@](O)(C(C)=O)C[C@@H]3O[C@H]1C[C@H](N)[C@H](O)[C@H](C)O1 [DAUNORUBICIN] was tested, and the “Ratio IC50” value (Leishmania tropica [1]) was 64, the IC50 (THP-1) was 26.9 µM and the IC50 (Leishmania tropica [2]) was 180 µM. It also gave an IC50 (Leishmania tropica [3]) of 2.8 µM.

In the case of COC(=O)C1=C(C)N2C[C@H](C)O[C@@]2(C)[C@@H](C(=O)OC)[C@@H]1c1cccc(Cl)c1, the IC50 (THP-1) is reported as over 400 µM and the “fold change (FC)” value (Leishmania tropica [5]) is reported as over 6.

In the case of COC(=O)C1=C(C)N2CCO[C@@]2(C)[C@@H](C(=O)OC)[C@@H]1c1cccc([N+](=O)[O-])c1 (racemic), the IC50 (THP-1) is reported as over 400 µM, the Activity (Leishmania tropica [4]) is reported as “Active” and the “fold change (FC)” value (Leishmania tropica [5]) is reported as 3.9. The “fold change (FC)” value (Leishmania tropica [6]) was 3.4.

In the case of COC(=O)C1=C(C)N2CCO[C@@]2(C)[C@@H](C(=O)OCc2ccccc2)[C@@H]1c1cccc([N+](=O)[O-])c1 (racemic), the IC50 (THP-1) is reported as over 400 µM.

In the case of COC(=O)C1=C(C)N2CCO[C@@]2(C)[C@@H](C(=O)OC)[C@@H]1c1ccco1 (racemic), the IC50 (THP-1) is reported as over 400 µM.

COC(=O)C1=C(C)N2C[C@@H](C)O[C@]2(C)[C@H](C(=O)OC(C)(C)C)[C@H]1c1cccc(Cl)c1 was tested, and the IC50 (THP-1) was over 400 µM and the “fold change (FC)” value (Leishmania tropica [6]) was 8.7.

C=CCOC(=O)[C@H]1[C@H](c2cccc(Cl)c2)C(C(=O)OC)=C(C)N2CCO[C@@]12C (racemic) was tested, and the “fold change (FC)” value (Leishmania tropica [5]) was over 5.

In the case of COC(=O)C1=C(C)N2CCCO[C@@]2(C)[C@@H](C(=O)OC)[C@@H]1c1cccc(Cl)c1 (racemic), the IC50 (THP-1) is reported as over 400 µM, the Activity (Leishmania tropica [4]) is reported as “Active” and the “fold change (FC)” value (Leishmania tropica [5]) is reported as 3.2. For the same compound, the “fold change (FC)” value (Leishmania tropica [6]) was 1.5.
